ChEMBL document CHEMBL4196142, “Efficacy of Apigenin and Miltefosine Combination Therapy against Experimental Cutaneous Leishmaniasis” (J Nat Prod, 2018)
Active and inactive are the calls of the source. The rule behind the calls is not given here.

Columns and labels:
Mus musculus [1] = assay: (§1) Hepatotoxicity in Balb/c mouse infected with stationary-phase Leishmania amazonensis MHOM/BR/75/LTB0016 promastigotes assessed as serum ALT level at 8 mg/kg, po administered once daily via orogastric tube for 32 days starting from 7 days post infection measured post last dose (reference value: 88.41 +/- 8.77 U/L); type: toxicity, organism-based; settings: in vivo
In short: (§2)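 Infected female BALB/c mice, dosed orally once daily from day 7 to day 32, had serum AST, ALT and creatinine measured by dry chemistry technology at the PDTIS-FIOCRUZ facility. Mean ± SE, n = 5.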

Mus musculus [2] = assay: as §1, with “AST” for “ALT”, “161.1” for “88.41”, “20.99” for “8.77”; type: toxicity, organism-based; settings: in vivo; in short: as §2
Leishmania amazonensis [3] = assay: (§3) Antileishmanial activity against stationary-phase Leishmania amazonensis MHOM/BR/75/LTB0016 promastigotes infected in Balb/c mouse assessed as reduction in lesion size at 8 mg/kg, po administered once daily via orogastric tube starting from 7 days post infection for 32 days measured twice weekly during compound dosing by caliper method; type: functional, organism-based
In short: (§4)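 Female BALB/c mice, 10−12 weeks, were infected intradermally in the right ear with 2 × 10^6 stationary-phase promastigotes in 10 μL PBS. From day 7 post-infection, dosing was oral by orogastric tube once daily, seven times per week, until day 32. Compound in DMSO (1% v/v), miltefosine in PBS; controls got vehicle suspension with DMSO 0.2% v/v. Lesion size was read by dial caliper twice weekly; n = 5.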

Leishmania amazonensis [4] = assay: (§5) Synergistic antileishmanial activity against stationary-phase Leishmania amazonensis MHOM/BR/75/LTB0016 promastigotes infected in human THP1-derived macrophages assessed as fractional inhibitory concentration at apigenin to test compound ratio of 1:4 by serial dilution based light microscopic method; type: functional
In short: (§6)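 In the infected THP-1 macrophage fixed-ratio assay, FIC and ∑FIC came from each ratio's EC50 by the modified fixed-ratio isobologram method. Mean ∑FIC was the average of the ∑FICs and was used to classify the interaction; isobolograms were plotted from each ratio's FIC values.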

Leishmania amazonensis [5] = assay: Antileishmanial activity against stationary-phase Leishmania amazonensis MHOM/BR/75/LTB0016 promastigotes infected in human THP1-derived macrophages at apigenin to test compound ratio of 2:3 by serial dilution based light microscopic method; type: functional, organism-based
Leishmania amazonensis [6] = assay: Antileishmanial activity against stationary-phase Leishmania amazonensis MHOM/BR/75/LTB0016 promastigotes infected in human THP1-derived macrophages by serial dilution based light microscopic method; type: functional, organism-based
Leishmania amazonensis [7] = assay: Antileishmanial activity against stationary-phase Leishmania amazonensis MHOM/BR/75/LTB0016 promastigotes infected in human THP1-derived macrophages at apigenin to test compound ratio of 4:1 by serial dilution based light microscopic method; type: functional, organism-based
Leishmania amazonensis [8] = assay: (§7) Synergistic antileishmanial activity against stationary-phase Leishmania amazonensis MHOM/BR/75/LTB0016 promastigotes infected in human THP1-derived macrophages assessed as fractional inhibitory concentration at apigenin to test compound ratio of 2:3 by serial dilution based light microscopic method; type: functional; in short: as §6
Leishmania amazonensis [9] = assay: (§8) Synergistic antileishmanial activity against stationary-phase Leishmania amazonensis MHOM/BR/75/LTB0016 promastigotes infected in human THP1-derived macrophages assessed as fractional inhibitory concentration at apigenin to test compound ratio of 3:2 by serial dilution based light microscopic method; type: functional; in short: as §6
Mus musculus [10] = assay: as §1, with “Renal toxicity” for “Hepatotoxicity”, “creatinine” for “ALT”, “0.61” for “88.41”, “0.06 mg/dl)” for “8.77 U/L)”; type: organism-based; settings: in vivo; in short: as §2
Leishmania amazonensis [11] = assay: Antileishmanial activity against stationary-phase Leishmania amazonensis MHOM/BR/75/LTB0016 promastigotes infected in human THP1-derived macrophages at apigenin to test compound ratio of 3:2 by serial dilution based light microscopic method; type: functional, organism-based
Leishmania amazonensis [12] = assay: Antileishmanial activity against stationary-phase Leishmania amazonensis MHOM/BR/75/LTB0016 promastigotes infected in human THP1-derived macrophages at apigenin to test compound ratio of 1:4 by serial dilution based light microscopic method; type: functional, organism-based
Leishmania amazonensis [13] = assay: Antileishmanial activity against stationary-phase Leishmania amazonensis MHOM/BR/75/LTB0016 promastigotes infected in Balb/c mouse assessed as reduction in parasite load at 8 mg/kg, po administered once daily via orogastric tube starting from 7 days post infection for 32 days by dilution method; type: functional, organism-based
In short: (§9)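 Ear infection and daily oral dosing were as for the lesion study in female BALB/c mice, ending at euthanasia on day 32. Infected ears were excised, weighed, minced in Schneider's medium with 10% FCS and serially diluted. Viable parasites per ear were estimated from the highest dilution still growing promastigotes after 7 days at 26 °C. Mean ± SE, n = 5 ears.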

Leishmania amazonensis [14] = assay: (§10) Synergistic antileishmanial activity against stationary-phase Leishmania amazonensis MHOM/BR/75/LTB0016 promastigotes infected in human THP1-derived macrophages assessed as fractional inhibitory concentration at apigenin to test compound ratio of 4:1 by serial dilution based light microscopic method; type: functional; in short: as §6
Mus musculus [15] = assay: as §1, with “at 1” for “at 8”, “dose in presence of 4 mg/kg miltefosine” for “dose”; type: toxicity, organism-based; settings: in vivo; in short: as §2
Leishmania amazonensis [16] = assay: Antileishmanial activity against stationary-phase Leishmania amazonensis MHOM/BR/75/LTB0016 promastigotes infected in human THP1-derived macrophages at test compound to miltefosine ratio of 1:4 by serial dilution based light microscopic method; type: functional, organism-based
Leishmania amazonensis [17] = assay: as §3, with “Synergistic antileishmanial” for “Antileishmanial”, “1” for “8”, “dosing in presence of 4 mg/kg miltefosine” for “dosing”, “method relative to control” for “method”; type: functional; design: scale not given: the % may be the effect or the level left; in short: as §4
Leishmania amazonensis [18] = assay: as §10, with “at” for “at apigenin to”, “compound to miltefosine” for “compound”; type: functional; in short: as §6
Leishmania amazonensis [19] = assay: as §7, with “at” for “at apigenin to”, “compound to miltefosine” for “compound”; type: functional; in short: as §6
Leishmania amazonensis [20] = assay: as §5, with “at” for “at apigenin to”, “compound to miltefosine” for “compound”; type: functional; in short: as §6
Leishmania amazonensis [21] = assay: Antileishmanial activity against stationary-phase Leishmania amazonensis MHOM/BR/75/LTB0016 promastigotes infected in human THP1-derived macrophages at test compound to miltefosine ratio of 3:2 by serial dilution based light microscopic method; type: functional, organism-based
Mus musculus [22] = assay: as §1, with “Renal toxicity” for “Hepatotoxicity”, “creatinine” for “ALT”, “2” for “8”, “0.61” for “88.41”, “0.06 mg/dl)” for “8.77 U/L)”; type: organism-based; settings: in vivo; in short: as §2
Leishmania amazonensis [23] = assay: as §8, with “at” for “at apigenin to”, “compound to miltefosine” for “compound”; type: functional; in short: as §6
Mus musculus [24] = assay: as §1, with “Renal toxicity” for “Hepatotoxicity”, “creatinine” for “ALT”, “1” for “8”, “dose in presence of 4 mg/kg miltefosine” for “dose”, “0.61” for “88.41”, “0.06 mg/dl)” for “8.77 U/L)”; type: organism-based; settings: in vivo; in short: as §2
Mus musculus [25] = assay: as §1, with “AST” for “ALT”, “1” for “8”, “dose in presence of 4 mg/kg miltefosine” for “dose”, “161.1” for “88.41”, “20.99” for “8.77”; type: toxicity, organism-based; settings: in vivo; in short: as §2
Mus musculus [26] = assay: as §1, with “at 2” for “at 8”; type: toxicity, organism-based; settings: in vivo; in short: as §2
Leishmania amazonensis [27] = assay: Synergistic antileishmanial activity against stationary-phase Leishmania amazonensis MHOM/BR/75/LTB0016 promastigotes infected in Balb/c mouse assessed as reduction in parasite load at 1 mg/kg, po administered once daily via orogastric tube starting from 7 days post infection for 32 days in presence of 4 mg/kg miltefosine by dilution method relative to control; type: functional; design: scale not given: the % may be the effect or the level left; in short: as §9
Leishmania amazonensis [28] = assay: Antileishmanial activity against stationary-phase Leishmania amazonensis MHOM/BR/75/LTB0016 promastigotes infected in Balb/c mouse assessed as reduction in parasite load at 2 mg/kg, po administered once daily via orogastric tube starting from 7 days post infection for 32 days by dilution method; type: functional, organism-based; in short: as §9
Leishmania amazonensis [29] = assay: Antileishmanial activity against stationary-phase Leishmania amazonensis MHOM/BR/75/LTB0016 promastigotes infected in human THP1-derived macrophages at test compound to miltefosine ratio of 4:1 by serial dilution based light microscopic method; type: functional, organism-based
Leishmania amazonensis [30] = assay: as §3, with “2” for “8”; type: functional, organism-based; in short: as §4
Leishmania amazonensis [31] = assay: Antileishmanial activity against stationary-phase Leishmania amazonensis MHOM/BR/75/LTB0016 promastigotes infected in human THP1-derived macrophages at test compound to miltefosine ratio of 2:3 by serial dilution based light microscopic method; type: functional, organism-based
Mus musculus [32] = assay: as §1, with “AST” for “ALT”, “2” for “8”, “161.1” for “88.41”, “20.99” for “8.77”; type: toxicity, organism-based; settings: in vivo; in short: as §2

## CCCCCCCCCCCCCCCCOP(=O)([O-])OCC[N+](C)(C)C [MILTEFOSINE]
Mus musculus [1]
  Activity: 61.14 U/L
Mus musculus [2]
  Activity: 271.1 U/L
Leishmania amazonensis [3]
  Activity: Active
Leishmania amazonensis [4]
  FIC50: 1.5
Leishmania amazonensis [5]
  EC50: 1530 nM
Leishmania amazonensis [6]
  EC50: 750 nM
Leishmania amazonensis [7]
  EC50: 440 nM
Leishmania amazonensis [8]
  FIC50: 2.03
Leishmania amazonensis [9]
  FIC50: 0.96
Mus musculus [10]
  Activity: 0.66 mg/dL
Leishmania amazonensis [11]
  EC50: 730 nM
Leishmania amazonensis [12]
  EC50: 1130 nM
Leishmania amazonensis [13]
  Activity: Active
Leishmania amazonensis [14]
  FIC50: 0.58

## O=c1cc(-c2ccc(O)cc2)oc2cc(O)cc(O)c12 [APIGENIN]
Mus musculus [15]
  Activity: 53.55 U/L
Leishmania amazonensis [16]
  EC50: 160 nM
Leishmania amazonensis [17]
  Activity: 75%
Leishmania amazonensis [18]
  FIC50: 0.77
Leishmania amazonensis [19]
  FIC50: 0.18
Leishmania amazonensis [6]
  EC50: 3850 nM
Leishmania amazonensis [20]
  FIC50: 0.04
Leishmania amazonensis [21]
  EC50: 1430 nM
Mus musculus [22]
  Activity: 0.63 mg/dL
Leishmania amazonensis [23]
  FIC50: 0.37
Mus musculus [24]
  Activity: 0.69 mg/dL
Mus musculus [25]
  Activity: 115.1 U/L
Mus musculus [26]
  Activity: 43.21 U/L
Leishmania amazonensis [27]
  Activity: 95%
Leishmania amazonensis [28]
  Activity: Active
Leishmania amazonensis [29]
  EC50: 2990 nM
Leishmania amazonensis [30]
  Activity: Active
Leishmania amazonensis [31]
  EC50: 730 nM
Mus musculus [32]
  Activity: 100.5 U/L
